Among the data in ChEMBL document CHEMBL2046433, “Structure-activity relationships and optimization of 3,5-dichloropyridine derivatives as novel P2X(7) receptor antagonists” (J Med Chem, 2012) are IC50, inhibition and Activity values, retold here.

The target in one experiment is T1, P2X purinoceptor 7 (Homo sapiens, UniProt Q99572).
T1 sequence (Q99572 whole entry): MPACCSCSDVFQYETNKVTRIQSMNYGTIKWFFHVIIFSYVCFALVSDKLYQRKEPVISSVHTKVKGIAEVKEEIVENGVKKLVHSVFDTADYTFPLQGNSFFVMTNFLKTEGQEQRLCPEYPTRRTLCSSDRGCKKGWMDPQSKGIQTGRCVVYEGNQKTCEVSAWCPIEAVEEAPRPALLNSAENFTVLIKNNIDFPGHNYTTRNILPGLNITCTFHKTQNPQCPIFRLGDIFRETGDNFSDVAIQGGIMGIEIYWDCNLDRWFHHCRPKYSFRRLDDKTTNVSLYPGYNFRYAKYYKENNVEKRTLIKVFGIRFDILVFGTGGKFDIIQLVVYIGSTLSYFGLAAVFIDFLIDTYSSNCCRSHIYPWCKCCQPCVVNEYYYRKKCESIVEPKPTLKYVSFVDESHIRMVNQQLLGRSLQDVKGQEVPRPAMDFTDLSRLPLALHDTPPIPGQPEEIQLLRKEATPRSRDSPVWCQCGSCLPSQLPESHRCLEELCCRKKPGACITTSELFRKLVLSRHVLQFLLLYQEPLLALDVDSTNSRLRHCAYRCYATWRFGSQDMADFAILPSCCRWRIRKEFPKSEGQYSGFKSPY
Briefly: Antagonist activity at human P2X7 receptor expressed in HEK293 cells assessed as inhibition of BzATP-induced ethidium bromide uptake after 2 hrs by fluorescence analysis.
Conditions: not given
It is filed as functional, cell-based.
As for `O=C(CCCCc1ccccc1)NNc1c(Cl)cncc1Cl`, the IC50 was 1200 nM.
Consider `O=C(CC1C2CC3CC(C2)CC1C3)NNc1c(Cl)cncc1Cl` (configuration not stated), for which the IC50 is 340 nM.
Consider `CC12CC3CC(C)(C1)CC(C(=O)NNc1c(Cl)cncc1Cl)(C3)C2`, for which the half-maximal inhibitory concentration (IC50) worked out at 13 nM.
Take `O=C(NNc1c(Cl)cncc1Cl)OCc1ccccc1`: the half-maximal inhibitory concentration (IC50) is 370 nM.
In the case of `O=C(NNc1c(Cl)cncc1Cl)C1CC2CCC1C2` (configuration not stated), the half-maximal inhibitory concentration (IC50) turned out to be 2800 nM.
Still for that read-out and setting: to `O=C(NNc1c(Cl)cncc1Cl)C1CCc2ccccc2C1` (racemic) belongs 1100 nM; to `O=C(CCC1CCCCC1)NNc1c(Cl)cncc1Cl`, 130 nM.
Turning to `O=C(NNc1c(Cl)cncc1Cl)C1C2CC3CC(C2)C(Br)C1C3` (configuration not stated), the half-maximal inhibitory concentration (IC50) was 4.9 nM.
On to `O=C(CCCc1ccccc1)NNc1c(Cl)cncc1Cl`, for which the 50% inhibitory concentration (IC50) came out at 770 nM.
Still for that read-out and setting: the result for `O=C(CC1CC2CCC1C2)NNc1c(Cl)cncc1Cl` (configuration not stated) reads 210 nM; that for `O=C(CCc1cccc2ccccc12)NNc1c(Cl)cncc1Cl`, 1200 nM; that for `COc1ccc(CCC(=O)NNc2c(Cl)cncc2Cl)cc1`, 1500 nM.
Turning to `O=C(NNc1c(Cl)cncc1Cl)C1C2CC3CC(C2)CC1C3` (configuration not stated), the IC50 was 77 nM.
On the same count and under the same terms, to `O=C(CCc1ccc(Cl)cc1)NNc1c(Cl)cncc1Cl` belongs 1100 nM; to `O=C(CC1CCCCC1)NNc1c(Cl)cncc1Cl`, 730 nM.
Consider `CN([C@@H](Cc1ccc(OS(=O)(=O)c2cccc3cnccc23)cc1)C(=O)N1CCN(c2ccccc2)CC1)S(=O)(=O)c1cccc2cnccc12`, for which the concentration for half-maximal inhibition (IC50) was 280 nM.
`O=C(CC1CCCCCC1)NNc1c(Cl)cncc1Cl`: the IC50 was found to be 200 nM.
Take `O=C(CCc1ccccc1)NNc1c(Cl)cncc1Cl`: the IC50 was determined as 650 nM.
As for `O=C(Cc1ccc(Cl)cc1Cl)NNc1c(Cl)cncc1Cl`, the 50% inhibitory concentration (IC50) was determined as 2500 nM.
On to `O=C(NNc1c(Cl)cncc1Cl)C12CC3CC(CC1C3)C2`, for which the concentration for half-maximal inhibition (IC50) is 1400 nM.
On to `Cc1ccc(CCC(=O)NNc2c(Cl)cncc2Cl)cc1`, for which the IC50 worked out at 1400 nM.
As to `O=C(CCc1ccc(F)cc1)NNc1c(Cl)cncc1Cl`, the IC50 is 900 nM.
In the case of `O=C(CCCC1CCCCC1)NNc1c(Cl)cncc1Cl`, the IC50 was 360 nM.
As to `O=C(CCCCCc1ccccc1)NNc1c(Cl)cncc1Cl`, the concentration for half-maximal inhibition (IC50) amounted to 1900 nM.
Turning to `O=C(CCC1CCCC1)NNc1c(Cl)cncc1Cl`, the IC50 amounted to 380 nM.
For the molecule `O=C(NNc1c(Cl)cncc1Cl)C1Cc2ccccc21` (racemic), the 50% inhibitory concentration (IC50) came to 320 nM.
On the same count and under the same terms, to `O=C(CCCCCCc1ccccc1)NNc1c(Cl)cncc1Cl` belongs 950 nM; to `Cc1cccc(C)c1NNC(=O)CCc1ccccc1`, 900 nM.
Consider `O=C(NNc1c(Cl)cncc1Cl)C1Cc2ccccc2C1`, for which the IC50 amounted to 4200 nM.
Regarding `O=C(Cc1ccc(Cl)cc1)NNc1c(Cl)cncc1Cl`, the IC50 worked out at 620 nM.
For the molecule `O=C(Cc1ccccc1)NNc1c(Cl)cncc1Cl`, the IC50 was found to be 1100 nM.
`O=C(CCc1ccccc1)NNc1c(Cl)cccc1Cl`: the concentration for half-maximal inhibition (IC50) came to 1400 nM.

Another experiment has as its target T2, P2X purinoceptor 7 (Homo sapiens) (UniProt Q99572).
T2 sequence (whole entry): T1 sequence (Q99572 whole entry)
Briefly: Antagonist activity at human P2X7 receptor expressed in HEK293 cells assessed as inhibition of BzATP-induced ethidium bromide uptake at 20 uM after 2 hrs by fluorescence analysis. The format is functional, cell-based.
Conditions: not given
For the molecule `O=C(Cc1ccncc1)NNc1c(Cl)cncc1Cl`, the inhibition was < 20%.

For the next experiment, the target named is T3, P2X purinoceptor 1 (Mus musculus) (UniProt P51576).
T3 sequence (whole entry): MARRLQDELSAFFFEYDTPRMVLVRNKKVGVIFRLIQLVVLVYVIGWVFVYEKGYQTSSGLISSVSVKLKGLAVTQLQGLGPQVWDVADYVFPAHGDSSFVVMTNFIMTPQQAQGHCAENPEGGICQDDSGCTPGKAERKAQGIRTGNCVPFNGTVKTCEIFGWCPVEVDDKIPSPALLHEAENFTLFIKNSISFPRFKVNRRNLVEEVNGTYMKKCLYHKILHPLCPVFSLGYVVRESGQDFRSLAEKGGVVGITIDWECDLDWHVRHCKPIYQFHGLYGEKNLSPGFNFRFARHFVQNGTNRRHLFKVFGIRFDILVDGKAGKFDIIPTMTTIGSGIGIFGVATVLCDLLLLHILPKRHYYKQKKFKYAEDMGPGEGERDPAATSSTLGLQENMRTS
Briefly: Antagonist activity at mouse P2X1 receptor expressed in Xenopus oocytes assessed as reduction in ATP-induced ion current at 10 uM. The format is functional, cell-based. The arrangement: scale not given: the % may be the effect or the level left. To be noted: Oocyte. An outline of the steps:
(§1)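 Two-electrode voltage clamp on Xenopus oocytes made to express the receptor by microinjection of capped cRNA. Currents were evoked by 2 μM ATP, and the test compound was given at 10 μM. The read-out is the percent reduction of the ATP-induced ion current.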
With `CC12CC3CC(C)(C1)CC(C(=O)NNc1c(Cl)cncc1Cl)(C3)C2`, the Activity is 10%.

A further experiment addresses T4, P2X purinoceptor 3 (Homo sapiens) (UniProt P56373).
T4 sequence (whole entry): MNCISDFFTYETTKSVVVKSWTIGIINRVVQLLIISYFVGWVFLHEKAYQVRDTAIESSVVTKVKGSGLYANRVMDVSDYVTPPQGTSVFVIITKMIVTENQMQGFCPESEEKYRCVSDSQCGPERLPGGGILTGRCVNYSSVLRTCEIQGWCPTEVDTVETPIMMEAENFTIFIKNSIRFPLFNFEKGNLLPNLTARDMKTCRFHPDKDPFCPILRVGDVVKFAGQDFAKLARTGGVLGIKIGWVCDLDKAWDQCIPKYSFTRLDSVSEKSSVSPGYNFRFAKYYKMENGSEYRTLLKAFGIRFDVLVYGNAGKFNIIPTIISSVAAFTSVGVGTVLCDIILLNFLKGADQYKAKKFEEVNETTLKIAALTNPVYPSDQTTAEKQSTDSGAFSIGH
Briefly: Antagonist activity at human P2X3 receptor expressed in Xenopus oocytes assessed as reduction in ATP-induced ion current at 10 uM. It is filed as functional, cell-based. To be noted: Oocyte. The arrangement: scale not given: the % may be the effect or the level left. An outline of the steps: as §1
`CC12CC3CC(C)(C1)CC(C(=O)NNc1c(Cl)cncc1Cl)(C3)C2`: the Activity came out at 10%.

For a further experiment, the target named is T2, P2X purinoceptor 7 (Homo sapiens). Briefly: Antagonist activity at human P2X7 receptor expressed in HEK293 cells assessed as inhibition of BzATP-induced ethidium bromide uptake at 10 uM after 2 hrs by fluorescence analysis.
Conditions: not given
Regarding `O=C(CCc1ccccc1)NNc1c(F)cccc1F`, the inhibition is < 20%.
Consider `O=C(CCc1ccccc1)NNc1c(F)cncc1F`, for which the inhibition is < 20%.
Turning to `O=C(NNc1c(Cl)cncc1Cl)c1ccccc1`, the inhibition is < 20%.
In the case of `O=C(CCc1ccc(O)cc1)NNc1c(Cl)cncc1Cl`, the inhibition was < 20%.
As to `O=C(Cc1cccc2ccccc12)NNc1c(Cl)cncc1Cl`, the inhibition was < 20%.
Turning to `O=C(CCc1ccccc1)NNc1ccncc1`, the inhibition is < 20%.
In the case of `O=C(CCc1ccccc1)Nc1c(Cl)cncc1Cl`, the inhibition was < 20%.
On to `Clc1cncc(Cl)c1NNCCCc1ccccc1`, for which the inhibition is < 20%.
Same read-out and setting: the result for `O=C(/C=C/c1ccccc1)NNc1c(Cl)cncc1Cl` reads < 20%; that for `O=C(Cc1ccc2ccccc2c1)NNc1c(Cl)cncc1Cl`, < 20%; that for `CN(Nc1c(Cl)cncc1Cl)C(=O)CCc1ccccc1`, < 20%.
On the same count and under the same terms, the result for `O=C(NNc1c(Cl)cncc1Cl)c1cc2ccccc2[nH]1` reads < 20%.
Still for that read-out and setting: to `O=C(NCc1ccccc1)NNc1c(Cl)cncc1Cl` belongs < 20%; to `O=C(NNc1c(Cl)cncc1Cl)C1CC2C=CC1C2` (configuration not stated), < 20%; to `O=C(CCc1ccccc1)NNc1cc(Cl)nc(Cl)c1`, < 20%.

For the next experiment, the target named is T1, P2X purinoceptor 7. Briefly: Antagonist activity at human P2X7 receptor in human THP1 cells assessed as inhibition of BzATP-induced IL-1beta release pretreated for 30 mins before bzATP challenge measured after 30 mins by ELISA.
Conditions: not given
(In general: An ELISA detects its analyte on a solid surface through an enzyme-linked reagent.)
Regarding `CC12CC3CC(C)(C1)CC(C(=O)NNc1c(Cl)cncc1Cl)(C3)C2`, the IC50 was found to be 9.2 nM.
Regarding `O=C(CCC1CCCCC1)NNc1c(Cl)cncc1Cl`, the IC50 amounted to 56 nM.
On the same count and under the same terms, to `O=C(NNc1c(Cl)cncc1Cl)C1C2CC3CC(C2)C(Br)C1C3` (configuration not stated) belongs 1.3 nM; to `O=C(NNc1c(Cl)cncc1Cl)C1C2CC3CC(C2)CC1C3` (configuration not stated), 130 nM.
Consider `CN([C@@H](Cc1ccc(OS(=O)(=O)c2cccc3cnccc23)cc1)C(=O)N1CCN(c2ccccc2)CC1)S(=O)(=O)c1cccc2cnccc12`, for which the IC50 came out at 120 nM.
On to `O=C(CC1CCCCCC1)NNc1c(Cl)cncc1Cl`, for which the concentration for half-maximal inhibition (IC50) was 42 nM.
Turning to `O=C(CCc1ccccc1)NNc1c(Cl)cncc1Cl`, the half-maximal inhibitory concentration (IC50) was determined as 320 nM.

What is called IC50 is the point on the concentration scale where inhibition reaches its midpoint. As a reminder, the inhibition is how much of the control response was suppressed.
